Active and inactive are the calls of the source. The calls are words filed in the database; no cut-off is given here.
Legend:
[1] = Cytotoxicity against human HaCaT cells assessed as cell viability incubated for 48 hrs by MTT assay; assay type: toxicity, cell-based
Summary of the method: (§1)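 Cells seeded at 5000/well, held 24 h at 37 °C, 5% CO2, then exposed 48 h to 100, 50, 25, 12.5, 6.3 or 3.1 μM, with an untreated control. Then 0.5 mg mL⁻¹ MTT in FBS-free DMEM for 4 h at 37 °C, formazan dissolved in DMSO and read at 570 nm. IC50 is the mean ± SD of at least three independent experiments; 5-FU served as positive control.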

COLO-829 = test: Cytotoxicity against human COLO-829 cells assessed as cell viability incubated for 48 hrs by MTT assay; assay type: functional, cell-based; details: COLO-829, 48 h; summary of the method: as §1
HeLa [2] = test: Cytotoxicity against human HeLa cells assessed as cell viability incubated for 48 hrs by MTT assay; assay type: functional, cell-based
Summary of the method: (§2)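 5000 cells/well preincubated 24 h at 37 °C, 5% CO₂, then exposed to 3.1–100 μM for 48 h; untreated control, 5-FU positive control. MTT at 0.5 mg/mL in FBS-free DMEM for 4 h, formazan dissolved in DMSO, absorbance read at 570 nm. IC50 taken as half-maximal inhibitory concentration; mean ± SD of at least three independent experiments.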

HepG2 = test: Cytotoxicity against human HepG2 cells assessed as cell viability incubated for 48 hrs by MTT assay; assay type: functional, cell-based; details: HepG2, 48 h; summary of the method: as §1
A549 = test: Cytotoxicity against human A549 cells assessed as cell viability incubated for 48 hrs by MTT assay; assay type: functional, cell-based; details: A549, 48 h; summary of the method: as §1
HeLa [3] = test: Induction of apoptosis in human HeLa cells assessed as necrotic cells at 3.7 uM incubated for 48 hrs by Annexin V-FITC/PI staining based flow cytometry analysis (reference value: 0.12%); assay type: functional
[4] = Selectivity index, ratio of IC50 for cytotoxicity against human HaCaT cells assessed as cell viability to IC50 for cytotoxicity against human HepG2 cells assessed as cell viability; assay type: toxicity, cell-based; details: HaCaT cells versus HepG2 cells
Summary of the method: (§3)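 Selectivity index is IC50 in non-cancer HaCaT keratinocytes divided by IC50 in the cancer line. Both IC50 values came from MTT viability after 48 h exposure (5000 cells/well, 3.1–100 μM, absorbance at 570 nm), each a mean of at least three independent experiments.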

HeLa [5] = test: Antiproliferative activity against human HeLa cells assessed as inhibition of colony formation at 1.5 to 12 uM incubated for 14 days by crystal violet staining based analysis; assay type: functional, cell-based; details: dose 1.5-12 µM, time 14.0 day
Summary of the method: (§4)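 1000 HeLa cells per 3.5 cm dish, treated after attachment with 0, 1.5, 3, 6 or 12 μM for 14 days, medium refreshed every 2 days. Cells were fixed in 100% methanol for 30 min and stained with 0.1% crystal violet for 30 min. Colonies were imaged and counted, normalised to control wells. At least triplicate.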

Mitochondrial membrane [6] = test: Induction of mitochondrial membrane potential depolarization in human HeLa cells assessed as green fluorescence intensity at 7.3 uM incubated for 48 hrs by JC-1 staining based flow cytometric analysis (reference value: 3.28; assay type: cell membranes
Summary of the method: (§5)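 HeLa cells grown in 10 cm dishes and left to attach overnight, then treated 48 h at 0, 3.7, 7.3 or 14.5 μM. Stained with JC-1 per kit instructions. Red (J-aggregate, 590 nm) and green (monomer, 527–529 nm) fluorescence read by flow cytometry. Red/green ratio expressed as % of untreated cells. At least triplicate; one-way ANOVA.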

HeLa [7] = test: Induction of apoptosis in human HeLa cells assessed as viable cells at 14.5 uM incubated for 48 hrs by Annexin V-FITC/PI staining based flow cytometry analysis (reference value: 91.2%); assay type: functional; details: read-out: Activity
[8] = Selectivity index, ratio of IC50 for cytotoxicity against human HaCaT cells assessed as cell viability to IC50 for cytotoxicity against human HeLa cells assessed as cell viability; assay type: toxicity, cell-based; details: HaCaT cells versus HeLa cells, read-out: Ratio IC50; summary of the method: as §3
Mitochondrial membrane [9] = test: Induction of mitochondrial membrane potential depolarization in human HeLa cells assessed as green fluorescence intensity at 14.5 uM incubated for 48 hrs by JC-1 staining based flow cytometric analysis (reference value: 3.28); assay type: cell membranes; summary of the method: as §5
HeLa [10] = test: Induction of apoptosis in human HeLa cells assessed as viable cells at 3.7 uM incubated for 48 hrs by Annexin V-FITC/PI staining based flow cytometry analysis (reference value: 91.2%); assay type: functional; details: read-out: Activity
[11] = Selectivity index, ratio of IC50 for cytotoxicity against human HaCaT cells assessed as cell viability to IC50 for cytotoxicity against human A549 cells assessed as cell viability; assay type: toxicity, cell-based; details: HaCaT cells versus A549 cells; summary of the method: as §3
HeLa [12] = test: Induction of ROS production in human HeLa cells incubated for 48 hrs by H2DCFDA dye-based flow cytometry analysis; assay type: functional, cell-based; details: dose 3.7-14.5 µM
Summary of the method: (§6)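 HeLa cells exposed to 0, 3.7, 7.3 or 14.5 μM for 48 h, trypsinised, washed in PBS, then loaded with H₂DCFDA (final 10 μM) at 37 °C for 30 min in the dark. DCF fluorescence (ex 498/em 522 nm) read by flow cytometry and expressed as percent of untreated cells. At least triplicate.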

HeLa [13] = test: Anti-migration activity in human HeLa cells assessed as increase in wound width at 14.5 uM incubated 24 hrs by wound-healing assay (reference value: 61%); assay type: functional
HeLa [14] = test: Induction of apoptosis in human HeLa cells assessed as necrotic cells at 7.3 uM incubated for 48 hrs by Annexin V-FITC/PI staining based flow cytometry analysis (reference value: 0.12%); assay type: functional
HeLa [15] = test: Induction of apoptosis in human HeLa cells assessed as early apoptotic cells at 14.5 uM incubated for 48 hrs by Annexin V-FITC/PI staining based flow cytometry analysis (reference value: 2.56%); assay type: functional
Mitochondrial membrane [16] = test: Induction of mitochondrial membrane potential depolarization in human HeLa cells assessed as red fluorescence intensity at 14.5 uM incubated for 48 hrs by JC-1 staining based flow cytometric analysis (reference value: 95.8); assay type: cell membranes; summary of the method: as §5
HeLa [17] = test: Induction of ROS production in human HeLa cells at 3.7 uM incubated for 48 hrs by H2DCFDA dye-based flow cytometry analysis; assay type: functional; summary of the method: as §6
Mitochondrial membrane [18] = test: Induction of mitochondrial membrane potential depolarization in human HeLa cells assessed as green fluorescence intensity at 3.7 uM incubated for 48 hrs by JC-1 staining based flow cytometric analysis (reference value: 3.28); assay type: cell membranes; summary of the method: as §5
HeLa [19] = test: Induction of apoptosis in human HeLa cells assessed as necrotic cells incubated for 48 hrs by Annexin V-FITC/PI staining based flow cytometry analysis; assay type: functional, cell-based; details: dose 3.7-14.5 µM
Mitochondrial membrane [20] = test: Induction of mitochondrial membrane potential depolarization in human HeLa cells assessed as decrease in red to green fluorescence intensity ratio at 3.7 to 14.5 uM incubated for 48 hrs by JC-1 staining based flow cytometric analysis; details: dose 3.7-14.5 µM
Summary of the method: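 HeLa cells attached overnight, then treated at 0, 3.7, 7.3 or 14.5 μM for 48 h and stained with JC-1. Red (590 nm) and green (527–529 nm) fluorescence measured by flow cytometry. Red/green ratio expressed as percent of untreated cells; one-way ANOVA, at least triplicate.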

HeLa [21] = test: Induction of ROS production in human HeLa cells at 7.3 uM incubated for 48 hrs by H2DCFDA dye-based flow cytometry analysis; assay type: functional; summary of the method: as §6
HeLa [22] = test: Induction of apoptosis in human HeLa cells assessed as late apoptotic cells at 14.5 uM incubated for 48 hrs by Annexin V-FITC/PI staining based flow cytometry analysis (reference value: 6.10 %); assay type: functional
HeLa [23] = test: Anti-migration activity in human HeLa cells assessed as inhibition of cell migration at 14.5 uM incubated 24 hrs by wound-healing assay; assay type: functional; design: scale not given: the % may be the effect or the level left
HeLa [24] = test: Induction of apoptosis in human HeLa cells assessed as late apoptotic cells at 7.3 uM incubated for 48 hrs by Annexin V-FITC/PI staining based flow cytometry analysis (reference value: 6.10 %); assay type: functional
HeLa [25] = test: Antiproliferative activity against human HeLa cells assessed as inhibition of colony formation at 12 uM incubated for 14 days by crystal violet staining based analysis; assay type: functional, cell-based; details: time 14.0 day; summary of the method: as §4
Mitochondrial membrane [26] = test: Induction of mitochondrial membrane potential depolarization in human HeLa cells assessed as red fluorescence intensity at 7.3 uM incubated for 48 hrs by JC-1 staining based flow cytometric analysis (reference value: 95.8); assay type: cell membranes; summary of the method: as §5
HeLa [27] = test: Induction of apoptosis in human HeLa cells assessed as viable cells at 7.3 uM incubated for 48 hrs by Annexin V-FITC/PI staining based flow cytometry analysis (reference value: 91.2%); assay type: functional; details: read-out: Activity
HeLa [28] = test: Induction of apoptosis in human HeLa cells assessed as early apoptotic cells at 3.7 uM incubated for 48 hrs by Annexin V-FITC/PI staining based flow cytometry analysis (reference value: 2.56%); assay type: functional
HeLa [29] = test: Induction of apoptosis in human HeLa cells assessed as late apoptotic cells at 3.7 uM incubated for 48 hrs by Annexin V-FITC/PI staining based flow cytometry analysis (reference value: 6.10 %); assay type: functional
A-375 = test: Cytotoxicity against human A-375 cells assessed as cell viability incubated for 48 hrs by MTT assay; assay type: functional, cell-based; details: A-375, 48 h; summary of the method: as §2
HeLa [30] = test: Induction of apoptosis in human HeLa cells assessed as necrotic cells at 14.5 uM incubated for 48 hrs by Annexin V-FITC/PI staining based flow cytometry analysis (reference value: 0.12%); assay type: functional
HeLa [31] = test: Induction of apoptosis in human HeLa cells assessed as early apoptotic cells at 7.3 uM incubated for 48 hrs by Annexin V-FITC/PI staining based flow cytometry analysis (reference value: 2.56%); assay type: functional
HeLa [32] = test: Induction of ROS production in human HeLa cells at 14.5 uM incubated for 48 hrs by H2DCFDA dye-based flow cytometry analysis; assay type: functional; summary of the method: as §6
Mitochondrial membrane [33] = test: Induction of mitochondrial membrane potential depolarization in human HeLa cells assessed as red fluorescence intensity at 3.7 uM incubated for 48 hrs by JC-1 staining based flow cytometric analysis (reference value: 95.8); assay type: cell membranes; summary of the method: as §5

In the case of O=c1[nH]cc(F)c(=O)[nH]1 [FLUOROURACIL], the IC50 at 48 h [1] is reported as 30 µM, the IC50 (COLO-829) is reported as 48.7 µM and the IC50 (HeLa [2]) is reported as 14.5 µM. The IC50 (HepG2) was 16.6 µM and the IC50 (A549) was 72.6 µM.

With CN(C)CCNCCc1ccc2c(Cl)cc(Cl)c(N)c2n1.Cl.Cl.Cl the Activity (HeLa [3]) was 0.33%, the selectivity ratio [4] was 2.5 and the Activity (HeLa [5]) was “Active”. For the same molecule, the Flu intensity (Mitochondrial membrane [6]) was 8.25, the viability at 14.5 µM (HeLa [7]) was 49.3% and the selectivity ratio [8] was 2.8. The Flu intensity (Mitochondrial membrane [9]) was 37.3, the viability at 3.7 µM (HeLa [10]) was 90.6% and the selectivity ratio [11] was 2.5. The Activity (HeLa [12]) was “Dose-dependent-effect”, the Activity (HeLa [13]) was 74% and the IC50 at 48 h [1] was 41.1 µM. For the same molecule, the Activity (HeLa [14]) was 0.1%, the IC50 (COLO-829) was 40.2 µM and the IC50 (HeLa [2]) was 14.5 µM. For the same molecule, the Activity (HeLa [2]; dose <= 100.0 µM) was “Dose-dependent-effect”, the Activity (HeLa [15]) was 21.6% and the Flu intensity (Mitochondrial membrane [16]) was 61.8. For the same molecule, the IC50 (HepG2) was 16.6 µM, the Activity (HeLa [17]) was 125% and the Flu intensity (Mitochondrial membrane [18]) was 5.51. For the same molecule, the IC50 (A549) was 16.2 µM, the Activity (HeLa [19]) was “Dose-dependent-effect” and the Activity (Mitochondrial membrane [20]) was “Active”. For the same molecule, the Activity (HeLa [21]) was 138%, the Activity (HeLa [22]) was 28.9% and the Activity (HeLa [23]) was 33%. The Activity (HeLa [24]) was 8.49%, the Activity (HeLa [25]) was “Active” and the Flu intensity (Mitochondrial membrane [26]) was 91.2. The viability at 7.3 µM (HeLa [27]) was 85.3%, the Activity (HeLa [28]) was 2.56% and the Activity (HeLa [29]) was 6.48%. It also gave an IC50 (A-375) of 38.1 µM, an Activity (HeLa [30]) of 0.15% and an Activity (HeLa [31]) of 6.06%. For the same molecule, the Activity (HeLa [32]) was 150% and the Flu intensity (Mitochondrial membrane [33]) was 93.9.

From ChEMBL document CHEMBL6083225, “Copper selective 8-aminoquinoline based tetradentate chelators as anticancer agents” (RSC Med Chem, 2024)
